Measurements: ChEMBL document CHEMBL4270661 (Bioorg Med Chem, 2018)
Calls of active or inactive are those of the source. No cut-off for these calls is given here.

Columns and labels:
[1] = Induction of microtubule depolymerization in rat A10 cells assessed as cellular microtubule loss incubated for 18 hrs by DAPI staining-based indirect immunofluorescence assay; assay type: cell-based; settings: A10, 18 h
[2] = biological target: T1, Tubulin (Homo sapiens) (UniProt P68371+Q9H4B7+P0DPH7+P68366+Q13509+Q71U36+P04350+Q3ZCM7+P07437+P68363+Q9BQE3+Q6PEY2+Q13885+Q9BVA1+Q9BUF5); experiment: Inhibition of [3H]-colchicine binding to tubulin (unknown origin) at 5 uM relative to control; assay type: protein-complex assay
[3] = system: MDA-MB-435; experiment: Antiproliferative activity against human MDA-MB-435 cells after 48 hrs by sulforhodamine B assay; assay type: functional, cell-based; settings: MDA-MB-435, 48 h
Summary of the method: (§1)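 SRB assay: cells plated at set densities, left 24 h to attach and grow, then exposed in triplicate wells to a concentration range for 48 h (DMSO vehicle). Cells fixed, protein stained with SRB. Cells kept at 37 °C, 5% CO2.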

[4] = biological target: T1, Tubulin (Homo sapiens); experiment: Inhibition of [3H]-colchicine binding to tubulin (unknown origin) at 0.5 uM relative to control; assay type: protein-complex assay
[5] = system: HeLa; experiment: Antiproliferative activity against human HeLa cells after 48 hrs by sulforhodamine B assay; assay type: functional, cell-based; summary of the method: as §1
[6] = system: HeLa; experiment: Antiproliferative activity against human HeLa cells expressing wild type beta3 tubulin after 48 hrs by sulforhodamine B assay; assay type: functional, cell-based; summary of the method: as §1
[7] = Resistance index, ratio of IC50 for human HeLa cells expressing wild type beta3 tubulin to IC50 for human HeLa cells; assay type: functional
Summary of the method: (§2)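 Relative resistance (Rr): IC50 in resistant line divided by IC50 in isogenic parental line, from 48 h SRB assays (HeLa WT βIII vs HeLa; SK-OV-3/MDR-1-6/6 vs SK-OV-3).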

[8] = system: SK-OV-3; experiment: Antiproliferative activity against human SKOV3 cells after 48 hrs by sulforhodamine B assay; assay type: functional, cell-based; settings: SK-OV-3, 48 h; summary of the method: as §1
[9] = Antiproliferative activity against human SKOV3-MDR1-M6/6 cells after 48 hrs by sulforhodamine B assay; assay type: functional; settings: SKOV3-MDR1-M6/6, 48 h; summary of the method: as §1
[10] = Resistance index, ratio of IC50 for human SKOV3-MDR1-M6/6 cells to IC50 for human SKOV3 cells; assay type: functional; summary of the method: as §2
[11] = system: MDA-MB-231; experiment: Antitumor activity against human MDA-MB-231 cells xenografted in athymic Foxn1nu/Foxn1nu mouse assessed as tumor growth inhibition at 10 mg/kg, ip, administered on day 1,2,3,8,9 and 10; assay type: functional, organism-based
[12] = system: NCI/ADR-RES; settings: Homo sapiens, 10 mg/kg
[13] = system: MDA-MB-435; experiment: Antitumor activity against human MDA-MB-435 cells xenografted in athymic Foxn1nu/Foxn1nu mouse assessed as tumor growth inhibition at 75 mg/kg, ip, administered on day 1,2,3,4 and 9; assay type: functional, organism-based
Summary of the method: (§3)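 Female athymic nude mice, 6 weeks old, bilateral flank implants of MDA-MB-435 tumor fragments. Grouped at ~200 mm³ (5 mice, 10 tumors per group), randomized. 75 mg/kg ip per dose, stock in ethanol or water diluted in PBS (<5% solvent), vs untreated controls. Caliper volume (width × length × height), tumor mass at trial end (day 15), mean ± SEM.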

[14] = system: Mus musculus; experiment: Toxicity in athymic Foxn1nu/Foxn1nu mouse xenografted with human MDA-MB-435 cells assessed as body weight loss at 75 mg/kg, ip, administered on day 1,2,3,4 and 9; assay type: organism-based; settings: in vivo
Summary of the method: (§4)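 Female athymic nude mice bearing bilateral MDA-MB-435 flank tumors, 10 tumors per group, given 75 mg/kg ip (PBS, <5% solvent). Individual body weights tracked through the trial as percent change, mean ± SEM, vs untreated controls.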

[15] = system: Mus musculus; experiment: Toxicity in athymic Foxn1nu/Foxn1nu mouse xenografted with human MDA-MB-435 cells assessed as occurence of neurological side effects at 75 mg/kg, ip, administered on day 1,2,3,4 and 9; assay type: organism-based; settings: in vivo
[16] = system: MDA-MB-435; experiment: Antitumor activity against human MDA-MB-435 cells xenografted in athymic Foxn1nu/Foxn1nu mouse assessed as tumor growth inhibition at 75 mg/kg, ip, administered on day 1,2,3,4,7,9 and 11; assay type: functional, organism-based; summary of the method: as §3
[17] = system: Mus musculus; experiment: Toxicity in athymic Foxn1nu/Foxn1nu mouse xenografted with human MDA-MB-435 cells assessed as body weight loss at 75 mg/kg, ip, administered on day 1,2,3,4,7,9 and 11; assay type: organism-based; settings: in vivo; summary of the method: as §4
[18] = system: Mus musculus; experiment: Toxicity in athymic Foxn1nu/Foxn1nu mouse xenografted with human MDA-MB-435 cells assessed as occurence of neurological side effects at 75 mg/kg, ip, administered on day 1,2,3,4,7,9 and 11; assay type: organism-based; settings: in vivo
[19] = system: MDA-MB-231; experiment: Antitumor activity against human MDA-MB-231 cells xenografted in athymic Foxn1nu/Foxn1nu mouse assessed as tumor growth inhibition at 75 mg/kg, ip, administered on day 1,2,3,8,9 and 10; assay type: functional, organism-based
[20] = system: NCI/ADR-RES; experiment: Antitumor activity against p-gp expressing human NCI/ADR-RES cells xenografted in athymic Foxn1nu/Foxn1nu mouse assessed as tumor growth inhibition at 75 mg/kg, ip administered on day 1,3 and 5 measured on day 9; assay type: functional, organism-based
Summary of the method: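 Female athymic nude mice, bilateral flank NCI/ADR-RES (Pgp-expressing) tumor transplants, 8-9 tumors per group. […] Caliper tumor volume, mean ± SEM, compared on day 9 when the trial was stopped.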

SMILES	EC50 [1] [nM]	inhibition [2] [%]	IC50 [3] [nM]	inhibition [4] [%]	IC50 [5] [nM]	IC50 [6] [nM]	IC50 [8] [nM]	Ratio IC50 [7]	IC50 [9] [nM]	Ratio IC50 [10]	also measured
COc1ccc2c(c1)CCCN2c1nc(C)nc2cc[nH]c12	230	70									
COc1ccc(/C=C\c2cc(OC)c(OC)c(OC)c2)cc1O [COMBRETASTATIN A4]	9.8								7		
COc1ccc(Nc2nc(C)nc3cc[nH]c23)cc1	> 10000	5.8									
COc1ccc(Nc2nc(C)nc3cc[nH]c23)c(OC)c1	> 10000	0									
CC(=O)O[C@H]1C(=O)[C@@]2(C)[C@H]([C@H](OC(=O)c3ccccc3)[C@]3(O)C[C@H](OC(=O)[C@H](O)[C@@H](NC(=O)c4ccccc4)c4ccccc4)C(C)=C1C3(C)C)[C@]1(OC(C)=O)CO[C@@H]1C[C@@H]2O [PACLITAXEL]							5				TGI [11]: Active; TGI [12]: inactive
COc1ccc2c(c1)CCCN2c1nc(C)nc2ccn(C)c12.Cl	39	98	21	72	27	33	30	1.2	31.5	1.1	

Now from value to molecule, other results behind:

EC50 [1] [nM]	inhibition [2] [%]	IC50 [3] [nM]	inhibition [4] [%]	IC50 [5] [nM]	IC50 [6] [nM]	IC50 [8] [nM]	SMILES	Ratio IC50 [7]	IC50 [9] [nM]	Ratio IC50 [10]	also measured
> 10000	14						COc1ccc(Nc2nc(C)nc3ccn(C)c23)c(OC)c1				
32	96	27	82	14	10	13	CCCCn1ccc2nc(C)nc(N(C)c3ccc(OC)cc3)c21.Cl	0.7	15	1.2	
28	96	10.8	79	17	14	17	CCn1ccc2nc(C)nc(N(C)c3ccc(OC)cc3)c21	0.8	19.3	1.1	
1200	60						COc1ccc(N(C)c2nc(C)nc3cc[nH]c23)cc1				
7.4	99	4.3	79	5	4.3	5.2	COc1ccc(N(C)c2nc(C)nc3ccn(C)c23)cc1.Cl	0.9	6	1.2	TGI [13]: Active; Activity [14]: Non-Toxic; Activity [15]: Toxic
20	97	9	86	5.9	5.1	5	CCCn1ccc2nc(C)nc(N(C)c3ccc(OC)cc3)c21.Cl	0.9	7	1.4	TGI [16]: Active; Activity [17]: Non-Toxic; Activity [18]: Non-Toxic; TGI [19]: Active; TGI [20]: Active
55	95	39	67	26	23	26	COc1ccc(N(C)c2nc(C)nc3ccn(CC(C)C)c23)cc1.Cl	0.9	25	1	
42	92	21	60	32	20	31	COc1ccc(N(C)c2nc(C)nc3ccn(C(C)C)c23)cc1.Cl	0.6	58	1.9	
> 10000	4.2						COc1ccc(Nc2nc(C)nc3ccn(C)c23)cc1				
